# Positions count from the first letter of the chain named.
# Key:
# Type in all cases: biochemical
# KDM4A N198G mutant = molecular target: T1, KDM4A N198G mutant (Homo sapiens, UniProt O75164, N198G); assay: MALDI demethylase assay, H3K9me3 substrate peptide, N198G mutant
# T1 sequence (O75164 1-1064 N198G): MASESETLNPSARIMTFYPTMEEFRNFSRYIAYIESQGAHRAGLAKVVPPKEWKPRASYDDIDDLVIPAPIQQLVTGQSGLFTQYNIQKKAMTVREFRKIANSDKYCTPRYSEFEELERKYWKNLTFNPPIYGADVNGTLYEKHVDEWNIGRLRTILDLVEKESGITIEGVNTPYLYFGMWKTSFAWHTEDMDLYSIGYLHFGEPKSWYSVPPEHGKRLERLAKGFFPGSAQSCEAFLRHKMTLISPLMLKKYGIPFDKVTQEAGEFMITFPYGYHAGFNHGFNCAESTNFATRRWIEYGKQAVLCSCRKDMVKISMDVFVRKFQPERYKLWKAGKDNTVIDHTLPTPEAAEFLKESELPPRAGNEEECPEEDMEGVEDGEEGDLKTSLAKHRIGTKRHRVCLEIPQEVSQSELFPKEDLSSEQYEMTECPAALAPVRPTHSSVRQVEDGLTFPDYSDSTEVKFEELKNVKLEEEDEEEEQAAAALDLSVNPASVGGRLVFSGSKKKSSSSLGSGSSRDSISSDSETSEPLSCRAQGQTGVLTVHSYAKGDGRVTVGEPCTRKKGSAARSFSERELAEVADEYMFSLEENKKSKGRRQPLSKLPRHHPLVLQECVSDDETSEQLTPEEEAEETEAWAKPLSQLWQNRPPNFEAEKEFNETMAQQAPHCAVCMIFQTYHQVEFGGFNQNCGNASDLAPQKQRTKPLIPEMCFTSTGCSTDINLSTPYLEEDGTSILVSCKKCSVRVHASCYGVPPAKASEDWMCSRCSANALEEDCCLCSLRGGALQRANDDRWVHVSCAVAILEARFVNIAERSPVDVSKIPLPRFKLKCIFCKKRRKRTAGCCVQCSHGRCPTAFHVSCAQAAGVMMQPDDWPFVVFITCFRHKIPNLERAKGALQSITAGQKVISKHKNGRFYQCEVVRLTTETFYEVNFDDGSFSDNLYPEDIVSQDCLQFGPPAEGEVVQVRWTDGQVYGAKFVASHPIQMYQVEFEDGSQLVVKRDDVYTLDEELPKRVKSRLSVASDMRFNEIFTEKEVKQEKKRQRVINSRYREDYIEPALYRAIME
# KDM4A N198A mutant [1] = molecular target: T2, KDM4A N198A mutant (Homo sapiens, UniProt O75164, N198A); assay: MALDI demethylase assay, H3K9me3 substrate peptide, N198A mutant; conditions: for inhibition of demethylase activity: 100 μM compound, 50 μM 2KG, MALDI-MS; for IC50: MALDI demethylase assay, dose-dependent
# T2 sequence (O75164 1-1064 N198A): T1 sequence (O75164 1-1064 N198G) with G198A
# KDM4A N198A mutant [2] = molecular target: T2, KDM4A N198A mutant; assay: Demethylation of full-length H3Kc9me3 by western blot with H3K9me3 antibody; conditions: in presence of 2KG
# Method in brief: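 Substrate is full-length histone H3 carrying a trimethyl-lysine analogue at K9 (H3KC9me3), installed chemically by the thialysine approach and verified by ESI-HRMS. The substrate is incubated with the KDM4A N198A mutant. Remaining K9 trimethylation is then detected by western blot with an anti-H3K9me3 antibody.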
# wild type KDM4A = molecular target: T3, wild type KDM4A (Homo sapiens, UniProt O75164); assay: MALDI demethylase assay, H3K9me3 substrate peptide, wild type enzyme; conditions: 3 mM compound
# T3 sequence (O75164 1-1064): T1 sequence (O75164 1-1064 N198G) with G198N
Molecule,"inhibition of demethylase activity (KDM4A N198G mutant; 100 μM compound, 50 μM 2KG, MALDI-MS)","IC50 (KDM4A N198G mutant; N198G mutant, MALDI demethylase assay) [µM]",inhibition of demethylase activity (KDM4A N198A mutant [1]),IC50 (KDM4A N198A mutant [1]; N198A mutant) [µM],"Hill slope (KDM4A N198A mutant [1]; N198A mutant, dose-response of IC50 experiment)",inhibition of demethylation of full-length H3Kc9me3 (KDM4A N198A mutant [2]),inhibition of wild type KDM4A (wild type KDM4A),selectivity over the wild type enzyme (KDM4A N198A mutant [1]; N198A mutant vs wild type KDM4A)
"CC(C)C[C@H](NC(=O)C(=O)O)C(=O)O [compound 7, leucine-NOG]",inhibited,288,,,,,,
"CCC(NC(=O)C(=O)O)C(=O)O (centres unmarked) [compound 3, ethyl-NOG]",,,significantly inhibited,139,−1.06,significantly inhibited,About 50%,
propyl-NOG [compound 5],,,significantly inhibited,80,,,no more than 30%,more than 20 fold

# Reference: publication PMC6570502 (Chembiochem : a European journal of chemical biology, 2019)
